Measured values from ChEMBL document CHEMBL1149758, “N-[2-(5,5-dimethyl-1,3-dioxane-2-yl)ethyl]amino acids: their synthesis, anti-inflammatory evaluation and QSAR analysis” (Eur J Med Chem, 2008).
The source made the active and inactive calls. The calls are words filed in the database; no cut-off is given here.

System: Mus musculus
Assay: Antiinflammatory activity against xylene-induced ear edema in ICR mouse at 20 mg/kg, po
Type: functional, organism-based
Design: dose 20 mg/kg
Method in brief: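 Mice dosed orally with compound suspended in CMC (2.0 mg/mL), vehicle group given CMC, aspirin in CMC as positive control; 30 min later 0.03 mL xylene applied to both surfaces of right ear, left ear untreated. After 2 h mice killed, 7 mm ear punches weighed; edema = right minus left section weight, expressed as % inhibition. n = 11; ANOVA, p < 0.05.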

| SMILES | Activity |
| --- | --- |
| CC1(C)COC(CCN[C@@H](CCCNC(=N)N)C(=O)O)OC1 | Active |
| CC(C)C[C@H](NCCC1OCC(C)(C)CO1)C(=O)O | Active |
| CC1(C)COC(CCN[C@@H](Cc2c[nH]c3ccccc23)C(=O)O)OC1 | Active |
| CC1(C)COC(CCN[C@@H](Cc2c[nH]cn2)C(=O)O)OC1 | Active |
| CSCC[C@H](NCCC1OCC(C)(C)CO1)C(=O)O | Active |
| CC1(C)COC(CCN[C@@H](CCC(N)=O)C(=O)O)OC1 | Active |
| C[C@@H](O)[C@H](NCCC1OCC(C)(C)CO1)C(=O)O | Active |
| CC1(C)COC(CCN[C@@H](CC(N)=O)C(=O)O)OC1 | Active |
| CC1(C)COC(CCN[C@@H](Cc2ccc(O)cc2)C(=O)O)OC1 | Active |
| CC1(C)COC(CCN2CCC[C@H]2C(=O)O)OC1 | Active |
| C[C@H](NCCC1OCC(C)(C)CO1)C(=O)O | Active |
| CC1(C)COC(CCN[C@@H](CCC(=O)O)C(=O)O)OC1 | Active |
| CC1(C)COC(CCN[C@@H](CC(=O)O)C(=O)O)OC1 | Active |
| CC1(C)COC(CCN[C@@H](CO)C(=O)O)OC1 | Active |
| CC1(C)COC(CCN[C@@H](Cc2ccccc2)C(=O)O)OC1 | Active |
| CC(C)[C@H](NCCC1OCC(C)(C)CO1)C(=O)O | Active |
| CC1(C)COC(CCNCC(=O)O)OC1 | Active |
| CC[C@H](C)[C@H](NCCC1OCC(C)(C)CO1)C(=O)O | Active |
| CC1(C)COC(CCN[C@@H](CCCCN)C(=O)O)OC1 | Active |
